Values after ≈ are worked out from the molar mass of the structure shown. Blank lines part the entries; values can stand above or below the molecule they belong to.
Experiments:
[1] = (§1) Drug level in human hepatocytes treated with 25-Chloro-5,18-dimethyl-13,14,17,20,22,23-hexahydro-1H,7H-15,19-methano-8,12-(metheno)-4,6,2,14,15,22-benzodioxatetraazacyclopentacosine-3,7,21,28(2H,16H)-tetrone assessed as esterase-mediated compound formation at 4 uM after 40 mins by ultraperformance liquid chromatographic method; type: ADME, cell-based; settings: isolated protein
Summary of the method: (§2)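 Cryopreserved human hepatocytes at 10^6 viable cells/mL, thawed and pre-warmed 10 min at 37 °C. Compound added from CH3CN stock at 4 µM final. Incubated 40 min, then quenched in cold CH3CN, with compound-free incubations as blanks. Metabolites assigned by LC-MS product ion spectra.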

Serine protease 1 = Serine protease 1 (Homo sapiens, UniProt P07477); test: Inhibition of human trypsin 1 using S-2222 as substrate preincubated for 300 secs followed by substrate addition measured after 40 mins
Chain of Serine protease 1 (P07477 whole entry): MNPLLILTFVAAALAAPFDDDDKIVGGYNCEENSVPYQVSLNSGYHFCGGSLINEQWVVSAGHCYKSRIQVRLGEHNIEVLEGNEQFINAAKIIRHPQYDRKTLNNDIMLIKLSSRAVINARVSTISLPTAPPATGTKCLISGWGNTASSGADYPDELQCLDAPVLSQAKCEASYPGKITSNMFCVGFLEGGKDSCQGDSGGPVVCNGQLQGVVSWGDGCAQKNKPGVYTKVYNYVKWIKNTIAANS
Summary of the method: (§3)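 Human proteases assayed at one substrate concentration with ten inhibitor concentrations at 37 °C, ≤1.3% DMSO, in an enzyme-specific Tris-HCl pH 7.4 buffer. Enzyme and inhibitor preincubated 300 s, then substrate added; absorbance read at 405 nm after 40 min. IC50 converted to Ki by IC50 = Ki(1+S/KM), using KM measured under assay conditions.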

[2] = Cmax in Han Wistar rat at 1 umol/kg, po administered via gavage by LC-MS/MS method; type: ADME, organism-based; parameters: dose 1 umol/kg, route oral; settings: in vivo
Summary of the method: (§4)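 Male Han Wistar rats, cannulated in the carotid artery for sampling and the jugular vein for i.v. dosing, one week before the study (two days before for intraduodenal dosing). Single doses: 0.5 µmol/kg i.v., or 1 µmol/kg by gavage or intraduodenally. Vehicles were 5% mannitol in water or DMA:TEG:water (1:1:1). Plasma sampled up to 24 h and analysed by LC-MS/MS. Non-compartmental analysis; means of n=3, with F from mean AUCinf.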

Homo sapiens [3] = species on record: Homo sapiens; test: Selectivity ratio of Ki for human F9a to Ki for human alpha-thrombin
[4] = Oral bioavailability in Han Wistar rat at 1 umol/kg administered via gavage by LC-MS/MS method; type: ADME, organism-based; settings: in vivo; summary of the method: as §4
Coagulation factor IX = Coagulation factor IX (Homo sapiens, UniProt P00740); test: Inhibition of human F9a using pefachrome F9a as substrate preincubated for 300 secs followed by substrate addition measured after 40 mins
Chain of Coagulation factor IX (P00740 47-191 limits assumed): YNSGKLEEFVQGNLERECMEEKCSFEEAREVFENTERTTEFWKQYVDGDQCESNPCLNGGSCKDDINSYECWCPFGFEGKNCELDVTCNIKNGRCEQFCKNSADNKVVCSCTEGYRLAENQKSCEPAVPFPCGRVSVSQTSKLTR
Chain of Coagulation factor IX (P00740 227-461 limits assumed): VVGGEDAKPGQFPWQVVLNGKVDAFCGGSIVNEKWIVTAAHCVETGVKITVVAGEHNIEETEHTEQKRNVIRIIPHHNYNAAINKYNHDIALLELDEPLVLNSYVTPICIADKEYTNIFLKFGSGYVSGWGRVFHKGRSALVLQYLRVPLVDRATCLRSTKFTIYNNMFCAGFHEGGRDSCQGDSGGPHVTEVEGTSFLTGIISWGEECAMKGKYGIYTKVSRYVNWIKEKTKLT

[5] = Apparent permeability across apical to basolateral side in human Caco2 cells at 10 uM after 45 to 120 mins by ultraperformance LC/MS/MS method; settings: Caco-2
Cytochrome P450 3A4 = Cytochrome P450 3A4 (Homo sapiens, UniProt P08684); test: Inhibition of human CYP3A4; type: ADME
Chain of Cytochrome P450 3A4 (P08684 whole entry): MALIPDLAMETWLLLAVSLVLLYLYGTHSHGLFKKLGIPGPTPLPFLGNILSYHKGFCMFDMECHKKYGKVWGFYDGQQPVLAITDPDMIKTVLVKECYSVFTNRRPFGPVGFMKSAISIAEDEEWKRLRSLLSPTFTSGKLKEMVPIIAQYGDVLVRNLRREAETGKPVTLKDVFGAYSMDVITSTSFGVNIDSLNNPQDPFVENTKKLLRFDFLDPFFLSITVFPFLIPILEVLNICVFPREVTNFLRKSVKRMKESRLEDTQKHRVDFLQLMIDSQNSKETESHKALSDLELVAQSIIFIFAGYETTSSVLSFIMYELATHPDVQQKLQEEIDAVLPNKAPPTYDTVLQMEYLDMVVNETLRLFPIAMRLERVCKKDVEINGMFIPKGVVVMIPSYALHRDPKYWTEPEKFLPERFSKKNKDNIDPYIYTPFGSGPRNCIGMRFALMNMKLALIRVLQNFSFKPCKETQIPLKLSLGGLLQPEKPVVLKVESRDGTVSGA

[6] = AUCinfinity in Han Wistar rat at 1 umol/kg, po administered via gavage by LC-MS/MS method; type: ADME, organism-based; parameters: dose 1 umol/kg, time infinity, route oral; settings: in vivo; summary of the method: as §4
physchem = settings: 1-octanol/phosphate buffer, pH 7.4
[7] = Apparent terminal half life in Han Wistar rat at 1 umol/kg, po administered via gavage by LC-MS/MS method; type: ADME, organism-based; settings: in vivo, read-out: betat1/2(app) (converted); summary of the method: as §4
[8] = Drug level in human liver microsomes treated with treated with 25-Chloro-18-methyl-13,14,17,20,22,23-hexahydro-1H,7H-15,19-methano-8,12-(metheno)-4,6,2,14,15,22-benzodioxatetraazacyclopentacosine-3,7,21,28(1H,16H)-tetrone in presence of NADPH; type: ADME, Microsome
Plasminogen = Plasminogen (Homo sapiens, UniProt P00747); test: Inhibition of human plasmin using S-2366 as substrate preincubated for 300 secs followed by substrate addition measured after 40 mins; summary of the method: as §3
Chain of Plasminogen (P00747 97-580 limits assumed): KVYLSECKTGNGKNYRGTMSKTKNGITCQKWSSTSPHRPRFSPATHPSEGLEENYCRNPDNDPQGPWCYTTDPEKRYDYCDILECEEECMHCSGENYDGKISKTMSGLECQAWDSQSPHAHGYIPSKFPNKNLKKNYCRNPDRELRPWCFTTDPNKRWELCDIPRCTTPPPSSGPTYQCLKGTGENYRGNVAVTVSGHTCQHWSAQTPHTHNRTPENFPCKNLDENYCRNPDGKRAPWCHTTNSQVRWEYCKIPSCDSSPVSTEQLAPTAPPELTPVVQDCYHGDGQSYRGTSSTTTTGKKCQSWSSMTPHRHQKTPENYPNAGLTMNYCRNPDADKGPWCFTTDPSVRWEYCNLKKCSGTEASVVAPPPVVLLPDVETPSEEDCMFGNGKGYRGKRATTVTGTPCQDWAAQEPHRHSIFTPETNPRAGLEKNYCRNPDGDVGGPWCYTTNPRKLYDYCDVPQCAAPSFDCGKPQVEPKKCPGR
Chain of Plasminogen (P00747 581-810 limits assumed): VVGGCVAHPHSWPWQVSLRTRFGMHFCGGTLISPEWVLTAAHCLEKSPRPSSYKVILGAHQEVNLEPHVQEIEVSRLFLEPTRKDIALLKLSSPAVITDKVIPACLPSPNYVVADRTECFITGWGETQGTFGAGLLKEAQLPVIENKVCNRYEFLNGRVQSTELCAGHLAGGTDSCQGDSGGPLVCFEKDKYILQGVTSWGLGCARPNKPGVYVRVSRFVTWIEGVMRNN

[9] = Volume of distribution at steady state in Han Wistar rat at 0.5 umol/kg, iv by LC-MS/MS method; type: ADME, organism-based; settings: in vivo, read-out: Vdss; summary of the method: as §4
Homo sapiens [10] = species on record: Homo sapiens; test: Selectivity ratio of Ki for human tissue factor/F7a to Ki for human alpha-thrombin
Prothrombin = Prothrombin (Homo sapiens, UniProt P00734); test: Inhibition of human alpha-thrombin using S-2366 as substrate after 40 mins
[11] = AUCinfinity in Han Wistar rat at 0.5 umol/kg, iv by LC-MS/MS method; type: ADME, organism-based; parameters: dose 0.5 umol/kg, time infinity, route intravenous; settings: in vivo; summary of the method: as §4
[12] = rat, isolated protein, 40 min, 4 µM
[13] = Drug level in human liver microsomes treated with treated with 25-Chloro-5,18-dimethyl-13,14,17,20,22,23-hexahydro-1H,7H-15,19-methano-8,12-(metheno)-4,6,2,14,15,22-benzodioxatetraazacyclopentacosine-3,7,21,28(2H,16H)-tetrone in presence of NADPH; type: ADME, Microsome
[14] = Solubility of the compound in phosphate buffer at pH 7.4 at 25 degC after 24 hrs by ultraperformance LC/MS/MS method
Homo sapiens [15] = species on record: Homo sapiens; test: Selectivity ratio of Ki for human plasmin to Ki for human alpha-thrombin
[16] = Intrinsic clearance in Sprague-Dawley rat liver microsomes at 1 umol/L after 7 to 30 mins by LC-MS/MS method; type: ADME, Microsome; settings: read-out: CLH
[17] = Drug level in human liver microsomes treated with treated with 25-Chloro-5,18-dimethyl-13,14,17,20,22,23-hexahydro-1H,7H-15,19-methano-8,12-(metheno)-4,6,2,14,15,22-benzodioxatetraazacyclopentacosine-3,7,21,28(2H,16H)-tetrone in absence of NADPH; type: ADME, Microsome
[18] = as §1, with “rat” for “human”; type: ADME, cell-based; settings: isolated protein
[19] = Clearance in Han Wistar rat at 0.5 umol/kg, iv by LC-MS/MS method; type: ADME, organism-based; settings: in vivo; summary of the method: as §4
[20] = Apparent terminal half life in Han Wistar rat at 0.5 umol/kg, iv by LC-MS/MS method; type: ADME, organism-based; settings: in vivo, read-out: betat1/2(app) (converted); summary of the method: as §4
[21] = Efflux ratio of apparent permeability across basolateral to apical over apical to basolateral side in human Caco2 cells at 10 uM after 45 to 120 mins by ultraperformance LC/MS/MS method; settings: Caco-2
Homo sapiens [22] = species on record: Homo sapiens; test: Selectivity ratio of Ki for human F10a to Ki for human alpha-thrombin
[23] = Inhibition of human tissue factor/F7a using spectrozyme as substrate preincubated for 300 secs followed by substrate addition measured after 40 mins; summary of the method: as §3
Coagulation factor XI = Coagulation factor XI (Homo sapiens, UniProt P03951); test: Inhibition of human F11a using S-2366 as substrate preincubated for 300 secs followed by substrate addition measured after 40 mins; summary of the method: as §3
Chain of Coagulation factor XI (P03951 19-387 limits assumed): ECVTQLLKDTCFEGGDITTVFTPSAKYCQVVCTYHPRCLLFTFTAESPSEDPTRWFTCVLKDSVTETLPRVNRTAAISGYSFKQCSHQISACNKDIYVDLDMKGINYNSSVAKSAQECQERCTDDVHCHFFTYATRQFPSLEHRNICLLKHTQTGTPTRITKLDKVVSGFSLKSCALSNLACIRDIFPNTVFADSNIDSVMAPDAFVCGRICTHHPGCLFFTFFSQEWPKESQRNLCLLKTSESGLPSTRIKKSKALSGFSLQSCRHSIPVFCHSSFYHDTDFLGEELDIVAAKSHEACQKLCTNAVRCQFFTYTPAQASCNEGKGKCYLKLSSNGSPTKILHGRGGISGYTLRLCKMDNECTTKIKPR
Chain of Coagulation factor XI (P03951 388-625 limits assumed): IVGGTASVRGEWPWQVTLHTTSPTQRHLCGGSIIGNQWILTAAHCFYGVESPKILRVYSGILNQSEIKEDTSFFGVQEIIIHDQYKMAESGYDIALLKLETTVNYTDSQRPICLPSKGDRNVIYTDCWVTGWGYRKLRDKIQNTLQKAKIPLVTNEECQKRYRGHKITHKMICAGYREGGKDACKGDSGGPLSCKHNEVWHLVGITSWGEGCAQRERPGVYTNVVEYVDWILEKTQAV

[24] = Drug level in human hepatocytes treated with 25-Chloro-18-methyl-13,14,17,20,22,23-hexahydro-1H,7H-15,19-methano-8,12-(metheno)-4,6,2,14,15,22-benzodioxatetraazacyclopentacosine-3,7,21,28(1H,16H)-tetrone assessed as esterase-mediated compound formation at 4 uM after 40 mins by ultraperformance liquid chromatographic method; type: ADME, cell-based; settings: isolated protein; summary of the method: as §2
Rattus norvegicus = species on record: Rattus norvegicus; test: Antithrombotic activity in rat caval vein thrombosis model assessed as prevention of venous thrombosis; type: functional, organism-based
[25] = Drug level in human liver microsomes treated with treated with 25-Chloro-18-methyl-13,14,17,20,22,23-hexahydro-1H,7H-15,19-methano-8,12-(metheno)-4,6,2,14,15,22-benzodioxatetraazacyclopentacosine-3,7,21,28(1H,16H)-tetrone in absence of NADPH; type: ADME, Microsome
Coagulation factor X = Coagulation factor X (Homo sapiens, UniProt P00742); test: Inhibition of human F10a using S-2765 as substrate preincubated for 300 secs followed by substrate addition measured after 40 mins; summary of the method: as §3
Chain of Coagulation factor X (P00742 41-179 limits assumed): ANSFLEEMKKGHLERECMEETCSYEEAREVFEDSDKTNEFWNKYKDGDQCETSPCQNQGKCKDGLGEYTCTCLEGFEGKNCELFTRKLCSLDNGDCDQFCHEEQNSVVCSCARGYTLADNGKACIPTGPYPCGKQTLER
Chain of Coagulation factor X (P00742 235-488 limits assumed): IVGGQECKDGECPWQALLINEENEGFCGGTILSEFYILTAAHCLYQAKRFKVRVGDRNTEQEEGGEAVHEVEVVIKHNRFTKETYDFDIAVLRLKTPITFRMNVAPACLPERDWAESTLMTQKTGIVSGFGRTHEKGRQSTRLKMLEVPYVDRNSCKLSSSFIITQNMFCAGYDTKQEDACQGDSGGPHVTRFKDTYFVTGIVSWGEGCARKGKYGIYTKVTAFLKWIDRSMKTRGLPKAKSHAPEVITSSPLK

[26] = biological target: Thrombin & trypsin (Homo sapiens) (UniProt P00734+P07477+P07478+P35030); test: Selectivity ratio of Ki for human trypsin 1 to Ki for human alpha-thrombin; type: protein assay
Plasma = test: Anticoagulant activity in human citrated plasma assessed as concentration required to double activated partial thromboplastin time after 3 mins by coagulation analyser; type: functional, cell-free; settings: 0.05 h
Homo sapiens [27] = species on record: Homo sapiens; test: Selectivity ratio of Ki for human F11a to Ki for human alpha-thrombin
[28] = Prodrug conversion in human liver microsomes assessed as 3-((3-(2-(2-(Aminomethyl)-5-chlorobenzylamino)-2-oxoethyl)-4-methyl-2-oxo-5,6-dihydropyridin-1(2H)-ylamino)methyl)benzoic acid formation in absence of NADPH; type: ADME, Microsome
[29] = Prodrug conversion in rat hepatocytes assessed as esterase-mediated 3-((3-(2-(2-(Aminomethyl)-5-chlorobenzylamino)-2-oxoethyl)-4-methyl-2-oxo-5,6-dihydropyridin-1(2H)-ylamino)methyl)benzoic acid formation at 4 uM after 40 mins by ultraperformance liquid chromatographic method; type: ADME, cell-based
[30] = Prodrug conversion in human plasma assessed as esterase-mediated metabolite formation after 4 hrs; type: ADME, cell-free
[31] = Prodrug conversion in human liver microsomes assessed as 3-((3-(2-(2-(Aminomethyl)-5-chlorobenzylamino)-2-oxoethyl)-4-methyl-2-oxo-5,6-dihydropyridin-1(2H)-ylamino)methyl)benzoic acid formation in presence of NADPH; type: ADME, Microsome

Drug metabolism [1]: Metabolite_Detected
Ki (Serine protease 1): > 5.4 µM
Cmax [2]: 4 nM
Ratio Ki (Homo sapiens [3]): > 1000
bioavailability [4]: 0.5%
Ki (Coagulation factor IX): > 29 µM
Papp A→B at 10 µM [5]: 0.1 ×10⁻⁶ cm/s
IC50 (Cytochrome P450 3A4): > 50 µM
AUC(0-inf) [6]: 0.0025 µM·h
logD at 3 h (physchem): -0.5
half-life [7]: 33.6 min
Drug metabolism [8]: Metabolite_Detected
Ki (Plasminogen): > 19 µM
Vd [9]: 0.23 L/kg
Ratio Ki (Homo sapiens [10]): > 1000
Ki (Prothrombin): 0.0046 µM
AUC(0-inf) [11]: 0.258 µM·h
Drug metabolism [12]: Metabolite_Detected
Drug metabolism [13]: Metabolite_Detected
solubility at 24 h [14]: > 100 µM
Ratio Ki (Homo sapiens [15]): > 1000
microsomal CLint at 1 µM [16]: < 15 µL/min/mg
Drug metabolism [17]: Metabolite_Detected
Drug metabolism [18]: Metabolite_Detected
clearance [19]: 32.4 mL/min/kg
half-life [20]: 21 min
efflux ratio at 10 µM [21]: 2.4
Ratio Ki (Homo sapiens [22]): > 1000
Ki [23]: > 33 µM
Ki (Coagulation factor XI): > 19 µM
Drug metabolism [24]: Metabolite_Detected
IC50 (Rattus norvegicus): 0.097 µM
Drug metabolism [25]: Metabolite_Detected
Ki (Coagulation factor X): > 17 µM
Ratio Ki [26]: > 1000
IC50 (Plasma): 1.2 µM
Ratio Ki (Homo sapiens [27]): > 1000
Structure (SMILES): CC1=C(CC(=O)NCc2cc(Cl)ccc2CN)C(=O)N(NCc2cccc(C(=O)O)c2)CC1

Structure (SMILES): C=O [FORMALDEHYDE]
Drug metabolism [12]: Metabolite_Detected

Drug metabolism [28]: Metabolite_Detected
Drug metabolism [29]: Metabolite_Detected
Papp A→B at 10 µM [5]: 45 ×10⁻⁶ cm/s
Drug metabolism [30]: Metabolite_Notdetected
logD at 3 h (physchem): 2.6
Drug metabolism [31]: Metabolite_Detected
solubility at 24 h [14]: 340 µM (≈ 184 µg/mL)
efflux ratio at 10 µM [21]: 4.8
Structure (SMILES): CC1=C2CC(=O)NCc3cc(Cl)ccc3CNC(=O)OC(C)OC(=O)c3cccc(c3)CNN(CC1)C2=O (stereo unspecified)

Source: ChEMBL document CHEMBL4425130, “Macrocyclic Prodrugs of a Selective Nonpeptidic Direct Thrombin Inhibitor Display High Permeability, Efficient Bioconversion but Low Bioavailability” (J Med Chem, 2016)
